Measured values reported in ChEMBL document CHEMBL4837248, “Discovery and SAR Evolution of Pyrazole Azabicyclo[3.2.1]octane Sulfonamides as a Novel Class of Non-Covalent N-Acylethanolamine-Hydrolyzing Acid Amidase (NAAA) Inhibitors for Oral Administration” (J Med Chem, 2021).
Active and inactive are the calls of the source. The calls are words filed in the database; no cut-off is given here.

Target: T1, N-acylethanolamine-hydrolyzing acid amidase (Homo sapiens) (UniProt Q02083)
T1 sequence (whole entry): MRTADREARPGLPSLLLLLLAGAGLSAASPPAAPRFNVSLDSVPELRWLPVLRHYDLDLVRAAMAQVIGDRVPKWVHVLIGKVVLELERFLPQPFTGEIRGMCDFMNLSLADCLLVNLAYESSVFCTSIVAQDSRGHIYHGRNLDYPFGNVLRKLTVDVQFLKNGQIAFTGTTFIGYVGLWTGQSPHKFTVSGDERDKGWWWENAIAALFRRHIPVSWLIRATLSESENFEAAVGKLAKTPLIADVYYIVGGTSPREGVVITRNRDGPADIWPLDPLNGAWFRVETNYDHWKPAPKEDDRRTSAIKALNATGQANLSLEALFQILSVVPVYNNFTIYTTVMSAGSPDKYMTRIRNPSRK
Assay: Inhibition of recombinant human NAAA expressed in HEK293 cells using PAMCA as fluorogenic substrate at 50 uM preincubated for 30 mins followed by substrate addition and measured after 50 mins by fluorescence assay relative to control
Format: cell-based
Conditions: not given
Summary of the method: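 Lysosomal-type enzyme-enriched lysate from HEK-293 cells stably expressing human NAAA (4 μg protein), preincubated 30 min with compound or 5% DMSO in 100 mM citrate/phosphate pH 4.5 with 3.0 mM DTT, 0.1% NP40, 0.05% BSA, 150 mM NaCl. Reaction started with PAMCA substrate (2 μM), run 50 min at 37 °C. Fluorescence read at ex 355/em 460 nm against enzyme-free background.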

Row | inhibition [%] | Structure (SMILES)
1 | < 10 | O=S(=O)(c1cn[nH]c1)N1CCC(Oc2cnccn2)CC1
2 | < 10 | Cc1n[nH]c(C)c1C(=O)N1CCC(Oc2cnccn2)CC1
3 | < 10 | Cc1n[nH]c(C)c1S(=O)(=O)N1[C@@H]2CC[C@H]1C[C@H](Oc1cnccn1)C2
4 | < 10 | Cc1n[nH]c(C)c1S(=O)(=O)N1C[C@H]2CCC[C@@H](C1)[C@H]2Oc1cnccn1
5 | < 10 | Cc1noc(C)c1S(=O)(=O)N1CCC(Oc2cnccn2)CC1
6 | < 10 | Cc1nn(C)c(C)c1S(=O)(=O)N1CCC(Oc2cnccn2)CC1
7 | < 10 | Cc1cnn(C)c1S(=O)(=O)N1CCC(Oc2cnccn2)CC1

The next lines start with the molecule.

Row | Structure (SMILES) | inhibition [%]
8 | COc1n[nH]c(C)c1S(=O)(=O)N1CCC(Oc2cnccn2)CC1 | < 10
9 | Cc1n[nH]c(C)c1S(=O)(=O)N[C@H]1CC[C@H](Oc2cnccn2)CC1 | < 10
10 | Cc1n[nH]cc1S(=O)(=O)N1CCC(Oc2cnccn2)CC1 | < 10
11 | Cc1n[nH]c(C)c1S(=O)(=O)N1CCC(Cc2cnccn2)CC1 | < 10
12 | Cc1n[nH]c(C)c1S(=O)(=O)N1CC(Oc2cnccn2)C1 | < 10
13 | Cc1n[nH]c(C)c1S(=O)(=O)N1CCC(c2cnccn2)CC1 | < 10
14 | Cc1n[nH]c(C)c1S(=O)(=O)N1CCC(Nc2cnccn2)CC1 | < 10

Target: T1, N-acylethanolamine-hydrolyzing acid amidase (Homo sapiens)
Assay: Inhibition of ARN14686 probe binding to human NAAA expressed in HEK293 cells preincubated for 2 hrs followed by ARN14686 probe addition and measured after 15 mins by fluorescence assay
Format: cell-based
Conditions: time 135.0 min
Summary of the method: (§1)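 Lysosomal enrichment (0.5 mg/mL) from HEK293 cells overexpressing human NAAA was preincubated 2 h at 37 °C with compound at a final 20 μM (2% DMSO); DMSO-only controls were included. ARN14686 probe (20 μM) was then added at 37 °C for 15 min or 4 h. An Alexa Fluor 545 azide was attached by CuSO4/TCEP/TBTA click chemistry (2 h, 25 °C). Read-out was SDS-PAGE in-gel fluorescence at 532 nm, with Coomassie loading control.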

Row | Structure (SMILES) | inhibition
15 | CCOCc1cnc(O[C@H]2C[C@H]3CC[C@@H](C2)N3S(=O)(=O)c2c(C)n[nH]c2C)cn1 | Active

Target: T1, N-acylethanolamine-hydrolyzing acid amidase (Homo sapiens)
Assay: Inhibition of ARN14686 probe binding to human NAAA expressed in HEK293 cells preincubated for 2 hrs followed by ARN14686 probe addition and measured after 4 hrs by fluorescence assay
Format: cell-based
Conditions: time 6.0 hrs
Summary of the method: as §1

Row | Structure (SMILES) | inhibition
16 | CCOCc1cnc(O[C@H]2C[C@H]3CC[C@@H](C2)N3S(=O)(=O)c2c(C)n[nH]c2C)cn1 | inactive
